Activity calls are given as the source filed them. No cut-off for these calls is given here.
How the values were obtained:
[1] = test system: BHK; experiment: Inhibition of HDAC expressed in hamster BHK cell line assessed as increase in plasma membrane Fdelta508 CFTR protein at 5 uM by immunofluorescence method; type: cell-based
In short: (§1)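 Surface ΔF508extope is labelled with HA.11 antibody under non-permeabilizing conditions.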

[2] = In vivo inhibition of HDAC; type: organism-based
[3] = target: Cystic fibrosis transmembrane conductance regulator (Homo sapiens) (UniProt P13569); experiment: Inhibition of CFTR transcription assessed as decrease of CFTR protein level at 50 uM by immunoblot method
[4] = target: T1, Histone deacetylase 7 (Homo sapiens) (UniProt Q8WUI4); experiment: Inhibition of HDAC7 in wild-type CFTR expressing human primary lung cells assessed as forskolin-stimulated Fdelta508 CFTR channel activity at 10 uM after 24 hrs relative to control; type: cell-based; conditions: in the assay text read “Fdelta508 CFTR homozygous” for “wild-type CFTR expressing”
T1 sequence (whole entry): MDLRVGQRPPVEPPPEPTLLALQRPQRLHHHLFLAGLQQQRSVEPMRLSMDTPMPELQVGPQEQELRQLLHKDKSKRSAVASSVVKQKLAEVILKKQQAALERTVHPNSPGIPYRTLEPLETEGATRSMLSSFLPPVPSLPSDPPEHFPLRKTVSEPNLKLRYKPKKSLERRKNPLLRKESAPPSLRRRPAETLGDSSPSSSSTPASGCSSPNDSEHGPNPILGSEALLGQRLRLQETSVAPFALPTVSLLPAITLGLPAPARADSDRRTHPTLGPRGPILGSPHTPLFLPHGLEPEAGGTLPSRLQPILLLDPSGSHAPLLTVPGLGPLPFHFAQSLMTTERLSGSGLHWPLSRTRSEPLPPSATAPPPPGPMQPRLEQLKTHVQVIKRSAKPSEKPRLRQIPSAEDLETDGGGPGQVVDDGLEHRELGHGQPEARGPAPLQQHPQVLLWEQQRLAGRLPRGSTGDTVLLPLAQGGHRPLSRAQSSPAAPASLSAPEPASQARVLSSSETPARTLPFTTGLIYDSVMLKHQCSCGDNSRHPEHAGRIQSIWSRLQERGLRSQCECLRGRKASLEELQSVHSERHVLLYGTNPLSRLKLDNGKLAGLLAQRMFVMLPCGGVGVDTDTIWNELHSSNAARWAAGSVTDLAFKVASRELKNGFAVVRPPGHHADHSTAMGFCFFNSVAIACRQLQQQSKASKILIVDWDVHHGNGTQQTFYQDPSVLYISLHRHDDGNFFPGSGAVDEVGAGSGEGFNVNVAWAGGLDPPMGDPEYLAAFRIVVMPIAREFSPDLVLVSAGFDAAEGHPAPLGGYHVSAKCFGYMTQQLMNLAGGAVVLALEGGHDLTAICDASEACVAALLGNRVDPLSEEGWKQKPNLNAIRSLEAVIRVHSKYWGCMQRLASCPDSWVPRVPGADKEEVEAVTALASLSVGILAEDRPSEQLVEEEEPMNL
In short: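 Primary ΔF/ΔF human bronchial epithelial cells on permeable supports receive acute treatment, 10 μM for 24 h. The result is expressed relative to control.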

[5] = target: T1, Histone deacetylase 7 (Homo sapiens); experiment: Inhibition of HDAC7 in human homozygous Fdelta508 primary bronchial epithelial cells assessed as induction of short circuit currents at 1 uM for 4, 6, and 8 days relative to control; type: cell-based; conditions: Epithelial cell
In short: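 Primary bronchial epithelial cells homozygous for ΔF508 from patients are grown on permeable supports. They are exposed to 1 μM for 4, 6 and 8 days against DMSO controls. ΔIsc is measured in Ussing chambers in μA/cm2, and is also compared with wild-type level.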

[6] = target: T1, Histone deacetylase 7 (Homo sapiens); experiment: Inhibition of HDAC7 in wild-type CFTR expressing human primary lung cells assessed as induction of short circuit currents at 1 uM for 4, 6, and 8 days relative to control; type: cell-based
[7] = target: T1, Histone deacetylase 7 (Homo sapiens); experiment: Inhibition of HDAC7 in human CFBE41o- cell line assessed as correction of mutant Fdelta508 CFTR trafficking to cell surface as glycoform at 1 uM by Immunoblot analysis
In short: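 CFBE41o- ΔF508 cells in α-MEM/10% FBS/2mM L-glutamine/puromycin are dosed at 1 μM every 24 h, chronically for up to 8 days, against DMSO. Lysates are made in Tris-HCl/NaCl/1% Triton X-100. 15μg protein is run on 8% SDS-PAGE and probed with M3A7 by chemiluminescence. Band B (ER) and band C (post-Golgi) are quantified, and the C/B ratio is calculated.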

[8] = target: T1, Histone deacetylase 7 (Homo sapiens); experiment: Inhibition of HDAC7 expressed in hamster BHK cell line assessed as increase in plasma membrane Fdelta508 CFTR protein at 1 uM by immunofluorescence method; type: cell-based; in short: as §1
[9] = target: T1, Histone deacetylase 7 (Homo sapiens); experiment: Inhibition of HDAC7 in Fdelta508 CFTR-expressing human CFBE41o- monolayers assessed as increase in short circuit currents at 10 uM
In short: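 CFBE41o- cells stably expressing ΔF508 CFTR are cultured on permeable supports and mounted for short-circuit current (Isc) measurement.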

Chain of Cystic fibrosis transmembrane conductance regulator (Homo sapiens) (P13569 whole entry, looked up): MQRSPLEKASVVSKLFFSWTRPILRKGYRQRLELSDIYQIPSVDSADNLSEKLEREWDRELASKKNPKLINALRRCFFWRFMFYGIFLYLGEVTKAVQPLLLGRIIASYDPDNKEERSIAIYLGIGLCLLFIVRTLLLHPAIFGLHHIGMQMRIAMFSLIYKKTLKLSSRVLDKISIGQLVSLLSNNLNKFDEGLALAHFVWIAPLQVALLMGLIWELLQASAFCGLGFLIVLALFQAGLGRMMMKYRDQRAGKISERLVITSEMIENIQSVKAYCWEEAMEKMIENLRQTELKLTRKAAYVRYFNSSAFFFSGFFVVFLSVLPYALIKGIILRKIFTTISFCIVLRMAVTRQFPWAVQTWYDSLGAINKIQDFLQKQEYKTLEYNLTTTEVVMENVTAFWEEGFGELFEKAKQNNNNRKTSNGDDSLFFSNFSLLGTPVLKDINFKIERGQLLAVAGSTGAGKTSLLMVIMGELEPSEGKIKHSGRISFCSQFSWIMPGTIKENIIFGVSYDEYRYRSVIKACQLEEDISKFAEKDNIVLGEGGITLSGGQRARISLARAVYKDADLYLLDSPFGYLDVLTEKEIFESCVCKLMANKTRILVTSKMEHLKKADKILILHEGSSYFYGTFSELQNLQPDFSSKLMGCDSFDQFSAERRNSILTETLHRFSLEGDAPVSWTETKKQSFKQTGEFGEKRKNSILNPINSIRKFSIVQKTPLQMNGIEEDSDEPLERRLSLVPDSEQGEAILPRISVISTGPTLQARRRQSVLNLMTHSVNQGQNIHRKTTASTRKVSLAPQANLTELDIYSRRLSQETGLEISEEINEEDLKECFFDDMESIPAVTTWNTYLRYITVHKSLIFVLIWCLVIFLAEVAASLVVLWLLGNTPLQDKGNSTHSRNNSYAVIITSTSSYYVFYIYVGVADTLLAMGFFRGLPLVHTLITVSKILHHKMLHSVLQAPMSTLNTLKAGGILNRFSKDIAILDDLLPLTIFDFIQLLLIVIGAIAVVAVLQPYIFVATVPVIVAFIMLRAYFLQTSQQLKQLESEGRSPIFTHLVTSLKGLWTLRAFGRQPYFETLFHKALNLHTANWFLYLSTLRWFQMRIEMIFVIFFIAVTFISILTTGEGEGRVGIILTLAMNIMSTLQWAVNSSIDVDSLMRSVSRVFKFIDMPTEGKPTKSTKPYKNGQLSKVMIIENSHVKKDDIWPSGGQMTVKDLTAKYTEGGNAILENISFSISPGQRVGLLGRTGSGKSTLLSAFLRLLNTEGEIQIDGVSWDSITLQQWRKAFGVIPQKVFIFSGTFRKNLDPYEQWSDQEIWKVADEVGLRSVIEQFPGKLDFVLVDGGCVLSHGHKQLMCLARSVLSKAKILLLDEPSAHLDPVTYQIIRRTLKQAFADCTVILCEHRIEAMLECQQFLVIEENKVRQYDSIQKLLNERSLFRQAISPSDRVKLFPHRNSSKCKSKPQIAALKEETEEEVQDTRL

SMILES | IC50 [2] | inhibition [3] | Activity [4] | further results
Nc1ccccc1NC(=O)c1ccc(CNC(=O)OCc2cccnc2)cc1 [ENTINOSTAT] | 5000 nM | Active | – | inhibition [1]: Active
C=C[C@@]1(C)CC(=O)[C@]2(O)[C@@]3(C)[C@@H](O)CCC(C)(C)[C@@H]3[C@H](O)[C@H](OC(C)=O)[C@@]2(C)O1 | – | – | 3.7 uA.cm'-2 | Activity [5]: 6.5 uA.cm'-2; Activity [6]: 23.1 uA.cm'-2
O=C(CCCCCCC(=O)Nc1ccccc1)NO | – | Active | – | –
CC(/C=C/C(=O)NO)=C\[C@@H](C)C(=O)c1ccc(N(C)C)cc1 [TRICHOSTATIN] | 100 nM | Active | – | –
O=C(CCCCCN1C(=O)c2cccc3cccc(c23)C1=O)NO | 1000 nM | Active | – | inhibition [7]: Active; inhibition [8]: Active; inhibition [9]: Active
O=c1c(-c2ccc(O)cc2)coc2cc(O)cc(O)c12 | – | – | 3.7 uA.cm'-2 | –
